Test results published in ChEMBL document CHEMBL1806360, “Synthesis and biological evaluation of conformationally flexible as well as restricted dimers of monastrol and related dihydropyrimidones” (Eur J Med Chem, 2011).
Converted amounts (≈) assume the structure as drawn. The source made the active and inactive calls. The calls are words filed in the database; no cut-off is given here.

Tests used:
MCF7 = assay: Cytotoxicity against human MCF7 cells after 48 hrs by MTT assay; assay type: functional, cell-based; conditions: MCF7, 48 h
Procedure, shortened: (§1)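 MTT assay. Medium with 10% FBS and 2 mM L-glutamine was DMEM for A431 and Colo-205, RPMI for A549, and MEM for MCF-7. Cultures were preincubated 24 h at 37 °C, 5% CO2. 1 × 10⁴ cells (trypan blue count) were exposed to 200, 100, 50, 25 and 10 concentration levels for 48 h at 37 °C. MTT was added for 4 h, formazan dissolved in DMSO, and A570 read. IC50 was curve-fitted from viability versus untreated cells, three experiments.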

COLO 205 = assay: Cytotoxicity against human COLO205 cells after 48 hrs by MTT assay; assay type: functional, cell-based; conditions: COLO 205, 48 h; procedure, shortened: as §1
HT-29 = assay: Cytotoxicity against human HT-29 cells after 48 hrs by MTT assay; assay type: functional, cell-based; conditions: HT-29, 48 h
A-431 = assay: Cytotoxicity against human A431 cells after 48 hrs by MTT assay; assay type: functional, cell-based; conditions: A-431, 48 h; procedure, shortened: as §1
A549 = assay: Cytotoxicity against human A549 cells after 48 hrs by MTT assay; assay type: functional, cell-based; conditions: A549, 48 h; procedure, shortened: as §1
Staphylococcus aureus = assay: Antibacterial activity against Staphylococcus aureus assessed as zone of inhibition at 100 ug/ml by agar plate method; assay type: functional; conditions: read-out: IZ
Procedure, shortened: (§2)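 Well diffusion on Mueller-Hinton agar. Inoculum from 3–5 colonies was grown in nutrient broth and adjusted to 0.5 McFarland (about 1 × 10⁸ CFU/mL), then swabbed over the plate. Compounds were dissolved in DMSO and added to duplicate 6 mm wells. Plates were incubated 18 h at 37 °C, and inhibition zone diameter was read to the nearest mm. Ciprofloxacin was the positive control and DMSO the negative control.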

[1] = test system: Staphylococcus epidermidis; assay: Antibacterial activity against Staphylococcus epidermidis assessed as zone of inhibition at 100 ug/ml by agar plate method; assay type: functional; conditions: read-out: IZ; procedure, shortened: as §2
Bacillus subtilis [2] = assay: Antibacterial activity against Bacillus subtilis assessed as zone of inhibition at 100 ug/ml by agar plate method; assay type: functional; conditions: read-out: IZ; procedure, shortened: as §2
Escherichia coli [3] = assay: Antibacterial activity against Escherichia coli assessed as zone of inhibition at 100 ug/ml by agar plate method; assay type: functional; conditions: read-out: IZ; procedure, shortened: as §2
Klebsiella pneumoniae [4] = assay: Antibacterial activity against Klebsiella pneumoniae assessed as zone of inhibition at 100 ug/ml by agar plate method; assay type: functional; conditions: read-out: IZ; procedure, shortened: as §2
Pseudomonas aeruginosa = assay: Antibacterial activity against Pseudomonas aeruginosa assessed as zone of inhibition at 100 ug/ml by agar plate method; assay type: functional; conditions: read-out: IZ; procedure, shortened: as §2
[5] = test system: Staphylococcus epidermidis; assay: Antibacterial activity against Staphylococcus epidermidis assessed as zone of inhibition at 50 ug/ml by agar plate method; assay type: functional, organism-based; procedure, shortened: as §2
Bacillus subtilis [6] = assay: Antibacterial activity against Bacillus subtilis assessed as zone of inhibition at 50 ug/ml by agar plate method; assay type: functional, organism-based; procedure, shortened: as §2
Escherichia coli [7] = assay: Antibacterial activity against Escherichia coli assessed as zone of inhibition at 50 ug/ml by agar plate method; assay type: functional, organism-based; procedure, shortened: as §2
Klebsiella pneumoniae [8] = assay: Antibacterial activity against Klebsiella pneumoniae assessed as zone of inhibition at 50 ug/ml by agar plate method; assay type: functional, organism-based; procedure, shortened: as §2
Nucleic Acid = assay: Binding affinity to calf thymus DNA assessed as change in melting temperature at compound to DNA ratio of 1:5 after 18 hrs at pH 7; assay type: nucleic-acid assay; conditions: Bos taurus
Procedure, shortened: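 Thermal melting of calf thymus DNA in 10 mM sodium phosphate with 1 mM Na2EDTA, pH 7.00. Compound was added from DMSO stock at a fixed 1:5 compound:DNA molar ratio. The mix was incubated 18 h at 37 °C, then A260 was monitored while heating at 1 °C/min over 40–90 °C. ΔTm is relative to DNA alone.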

| Compound | IC50 (MCF7) [µg/mL] | IC50 (COLO 205) [µg/mL] | IC50 (HT-29) [µg/mL] | IC50 (A-431) [µg/mL] | IC50 (A549) [µg/mL] | zone of inhibition at 100 µg/mL (Staphylococcus aureus) [mm] | zone of inhibition at 100 µg/mL [1] [mm] | zone of inhibition at 100 µg/mL (Bacillus subtilis [2]) [mm] | zone of inhibition at 100 µg/mL (Escherichia coli [3]) [mm] | zone of inhibition at 100 µg/mL (Klebsiella pneumoniae [4]) [mm] | zone of inhibition at 100 µg/mL (Pseudomonas aeruginosa) [mm] | Activity [5] | Activity (Bacillus subtilis [6]) | Activity (Escherichia coli [7]) | Activity (Klebsiella pneumoniae [8]) | ΔTm (Nucleic Acid) [°C] |
| --- | --- | --- | --- | --- | --- | --- | --- | --- | --- | --- | --- | --- | --- | --- | --- | --- |
| CCOC(=O)C1=C(C)NC(=S)NC1c1ccc(OCCCCOc2ccc(C3NC(=S)NC(C)=C3C(=O)OCC)cc2OC)c(OC)c1 (stereo not drawn) | 178 (≈ 255 µM) | > 200 | > 200 | 185 (≈ 265 µM) | > 200 | 9 | 12 | 15 | 10 | 5 | 13 | inactive | inactive | inactive | inactive | – |
| COC(=O)[C@@H]1CCCN1C(=O)C1=C(C)NC(=S)NC1c1ccc(OCCCCOc2ccc(C3NC(=S)NC(C)=C3C(=O)N3CCC[C@H]3C(=O)OC)cc2OC)c(OC)c1 (stereo partly drawn) | 169 (≈ 195 µM) | 154 (≈ 178 µM) | > 200 | 190 (≈ 220 µM) | > 200 | – | – | – | – | – | – | – | – | – | – | – |
| COC(=O)[C@@H]1CCCN1C(=O)C1=C(C)NC(=S)NC1c1cccc(OC/C=C/COc2cccc(C3NC(=S)NC(C)=C3C(=O)N3CCC[C@H]3C(=O)OC)c2)c1 (stereo partly drawn) | 54 (≈ 67.2 µM) | 127 (≈ 158 µM) | > 200 | 96 (≈ 120 µM) | 148 (≈ 184 µM) | – | – | – | – | – | – | – | – | – | – | 2.5 |
| CCOC(=O)C1=C(C)NC(=S)NC1c1ccc(OC/C=C/COc2ccc(C3NC(=S)NC(C)=C3C(=O)OCC)cc2OC)c(OC)c1 (stereo not drawn) | 35 (≈ 50.2 µM) | 90 (≈ 129 µM) | > 200 | 185 (≈ 265 µM) | 165 (≈ 237 µM) | – | – | – | – | – | – | – | – | – | – | 3.2 |
| COC(=O)[C@@H]1CCCN1C(=O)C1=C(C)NC(=S)NC1c1ccc(OC/C=C\COc2ccc(C3NC(=S)NC(C)=C3C(=O)N3CCC[C@H]3C(=O)OC)cc2OC)c(OC)c1 (stereo partly drawn) | 175 (≈ 203 µM) | > 200 | > 200 | 183 (≈ 212 µM) | > 200 | – | – | – | – | – | – | – | – | – | – | 4.1 |
| COC(=O)[C@@H]1CCCN1C(=O)C1=C(C)NC(=S)NC1c1cccc(OCCCCCOc2cccc(C3NC(=S)NC(C)=C3C(=O)N3CCC[C@H]3C(=O)OC)c2)c1 (stereo partly drawn) | 34 (≈ 41.5 µM) | 71 (≈ 86.7 µM) | > 200 | 159 (≈ 194 µM) | 184 (≈ 225 µM) | – | – | – | – | – | – | – | – | – | – | – |
| CCOC(=O)C1=C(C)NC(=S)NC1c1cccc(OCCCCOc2cccc(C3NC(=S)NC(C)=C3C(=O)OCC)c2)c1 (stereo not drawn) | 186 (≈ 291 µM) | > 200 | > 200 | > 200 | > 200 | – | – | – | – | – | – | – | – | – | – | – |
| COC(=O)[C@@H]1CCCN1C(=O)C1=C(C)NC(=S)NC1c1ccc(OCCCOc2ccc(C3NC(=S)NC(C)=C3C(=O)N3CCC[C@H]3C(=O)OC)cc2OC)c(OC)c1 (stereo partly drawn) | 140 (≈ 165 µM) | 92 (≈ 108 µM) | > 200 | 165 (≈ 194 µM) | 180 (≈ 212 µM) | – | – | – | – | – | – | – | – | – | – | – |
| COC(=O)[C@@H]1CCCN1C(=O)C1=C(C)NC(=S)NC1c1ccc(OC/C=C/COc2ccc(C3NC(=S)NC(C)=C3C(=O)N3CCC[C@H]3C(=O)OC)cc2OC)c(OC)c1 (stereo partly drawn) | 60 (≈ 69.5 µM) | 69 (≈ 80 µM) | > 200 | 34 (≈ 39.4 µM) | 158 (≈ 183 µM) | – | – | – | – | – | – | – | – | – | – | 2.8 |
| COC(=O)[C@@H]1CCCN1C(=O)C1=C(C)NC(=S)NC1c1cccc(OCCCCOc2cccc(C3NC(=S)NC(C)=C3C(=O)N3CCC[C@H]3C(=O)OC)c2)c1 (stereo partly drawn) | 128 (≈ 159 µM) | 154 (≈ 191 µM) | > 200 | 148 (≈ 184 µM) | > 200 | – | – | – | – | – | – | – | – | – | – | – |
| CCOC(=O)C1=C(C)NC(=S)NC1c1cccc(OCCCCCOc2cccc(C3NC(=S)NC(C)=C3C(=O)OCC)c2)c1 (stereo not drawn) | 178 (≈ 273 µM) | 190 (≈ 291 µM) | > 200 | 74 (≈ 113 µM) | > 200 | – | – | – | – | – | – | – | – | – | – | – |
| CCOC(=O)C1=C(C)NC(=S)NC1c1ccc(OC/C=C\COc2ccc(C3NC(=S)NC(C)=C3C(=O)OCC)cc2OC)c(OC)c1 (stereo not drawn) | 84 (≈ 121 µM) | 120 (≈ 172 µM) | > 200 | 170 (≈ 244 µM) | > 200 | 12 | 18 | 13 | 12 | – | 15 | inactive | inactive | inactive | inactive | – |
| O=C(O)c1cn(C2CC2)c2cc(N3CCNCC3)c(F)cc2c1=O [CIPROFLOXACIN] | – | – | – | – | – | 25 | 35 | 33 | 35 | 12 | 38 | inactive | inactive | inactive | inactive | – |
| COC(=O)[C@@H]1CCCN1C(=O)C1=C(C)NC(=S)NC1c1cccc(OCCCOc2cccc(C3NC(=S)NC(C)=C3C(=O)N3CCC[C@H]3C(=O)OC)c2)c1 (stereo partly drawn) | 175 (≈ 221 µM) | > 200 | > 200 | 190 (≈ 240 µM) | 175 (≈ 221 µM) | – | – | – | – | – | – | – | – | – | – | – |
| COC(=O)[C@@H]1CCCN1C(=O)C1=C(C)NC(=S)NC1c1ccc(OCCCCCOc2ccc(C3NC(=S)NC(C)=C3C(=O)N3CCC[C@H]3C(=O)OC)cc2OC)c(OC)c1 (stereo partly drawn) | 55 (≈ 62.6 µM) | 142 (≈ 162 µM) | > 200 | 125 (≈ 142 µM) | 150 (≈ 171 µM) | – | – | – | – | – | – | – | – | – | – | – |
| CCOC(=O)C1=C(C)NC(=S)NC1c1cccc(OC/C=C\COc2cccc(C3NC(=S)NC(C)=C3C(=O)OCC)c2)c1 (stereo not drawn) | 49 (≈ 76.9 µM) | 64 (≈ 101 µM) | > 200 | 190 (≈ 298 µM) | 154 (≈ 242 µM) | 15 | 12 | 10 | 8 | 8 | 18 | inactive | inactive | inactive | inactive | – |
